In ChEMBL document CHEMBL3784976 (J Med Chem, 2016):

How the values were obtained:
Homo sapiens = species: Homo sapiens; test: Binding affinity to human delta 2-type opioid receptor assessed as remaining radioligand binding at 10 uM by radioligand displacement assay relative to control
[1] = molecular target: D(1A) dopamine receptor (Homo sapiens) (UniProt P21728); test: Displacement of [3H]SCH-23390 from human recombinant dopamine D1 receptor expressed in CHO cells assessed as remaining radioligand binding at 10 uM after 60 mins by scintillation counting method relative to control; assay type: cell-based
[2] = molecular target: Mu-type opioid receptor (Homo sapiens) (UniProt P35372); test: Displacement of [3H]DAMGO from human recombinant mu opioid receptor expressed in HEK293 cells assessed as remaining radioligand binding at 10 uM after 120 mins by scintillation counting method relative to control; assay type: cell-based
Rattus norvegicus = species: Rattus norvegicus; test: Displacement of [3H]diltiazem from L-type calcium channel diltiazem binding site in rat cerebral cortex assessed as remaining radioligand binding at 10 uM after 120 mins by scintillation counting method relative to control; assay type: tissue-based
[3] = molecular target: Muscarinic acetylcholine receptor M4 (Homo sapiens) (UniProt P08173); test: Displacement of [3H]4-DAMP from human recombinant muscarinic M4 receptor expressed in CHO cells assessed as remaining radioligand binding at 10 uM after 60 mins by scintillation counting method relative to control; assay type: cell-based
[4] = molecular target: Transient receptor potential cation channel subfamily A member 1 (Homo sapiens, UniProt O75762); test: Antagonist activity at human TRPA1 expressed in tetracycline-inducible T-REx expression system transfected CHO cells assessed as inhibition of AITC-induced 45Ca2+ uptake preincubated for 1 min followed by AITC addition measured after 12 mins; assay type: cell-based
[5] = AUC (infinity) in rat at 30 mg/kg, po; assay type: ADME, organism-based; design: dose 30 mg/kg, time infinity, route oral; details: in vivo
Outline: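 Rat oral PK at 30 mg/kg (10 mg/kg for one analogue) in 1% Tween 80/2% HPMC/97% water with methanesulfonic acid, pH 2.2.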

Plasma = test: Unbound plasma concentration in Harlan Sprague-Dawley rat model of AITC-induced flinching at 10 mg/kg, po at 1 hr; assay type: ADME, organism-based; details: in vivo
Outline: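 Rats were given vehicle (2% HPMC/1% Tween-80) or compound orally at 1, 3, 10 or 30 mg/kg. After 1 h, 0.1% AITC was injected into one left ventral hind paw, and nocifensive flinching was recorded over the first minute. Unbound plasma concentration was measured at 1 h, n = 8 per dose. In vivo IC50/IC90 came from the exposure–response relationship across individual animals.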

[6] = Ratio of unbound plasma concentration in Harlan Sprague-Dawley rat model of AITC-induced flinching at 3 mg/kg, po to IC50 for rat TRPA1 expressed in tetracycline-inducible T-REx expression system transfected CHO cells by 45Ca2+ uptake assay; assay type: ADME, organism-based; details: in vivo
Outline: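 Rats dosed orally at 1, 3, 10 or 30 mg/kg in 2% HPMC/1% Tween-80 vehicle. After 1 h, unbound plasma concentration measured (n = 8 per dose), intraplantar AITC (0.1%) given and flinching scored over the first minute. Unbound concentration divided by in vitro rat TRPA1 45Ca2+ IC50.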

D(1A) dopamine receptor (Homo sapiens), sequence (P21728 whole entry): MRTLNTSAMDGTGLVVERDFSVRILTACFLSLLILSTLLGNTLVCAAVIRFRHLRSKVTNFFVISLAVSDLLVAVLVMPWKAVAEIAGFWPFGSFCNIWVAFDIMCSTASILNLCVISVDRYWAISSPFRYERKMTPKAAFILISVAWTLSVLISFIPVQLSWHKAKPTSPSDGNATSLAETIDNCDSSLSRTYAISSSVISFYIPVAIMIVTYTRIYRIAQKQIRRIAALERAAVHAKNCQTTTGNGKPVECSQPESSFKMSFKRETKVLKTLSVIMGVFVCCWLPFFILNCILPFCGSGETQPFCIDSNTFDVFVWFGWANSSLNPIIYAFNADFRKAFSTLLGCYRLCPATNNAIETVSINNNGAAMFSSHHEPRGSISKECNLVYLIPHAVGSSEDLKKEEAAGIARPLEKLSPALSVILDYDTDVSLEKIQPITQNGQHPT
Muscarinic acetylcholine receptor M4 (Homo sapiens), sequence (P08173 whole entry): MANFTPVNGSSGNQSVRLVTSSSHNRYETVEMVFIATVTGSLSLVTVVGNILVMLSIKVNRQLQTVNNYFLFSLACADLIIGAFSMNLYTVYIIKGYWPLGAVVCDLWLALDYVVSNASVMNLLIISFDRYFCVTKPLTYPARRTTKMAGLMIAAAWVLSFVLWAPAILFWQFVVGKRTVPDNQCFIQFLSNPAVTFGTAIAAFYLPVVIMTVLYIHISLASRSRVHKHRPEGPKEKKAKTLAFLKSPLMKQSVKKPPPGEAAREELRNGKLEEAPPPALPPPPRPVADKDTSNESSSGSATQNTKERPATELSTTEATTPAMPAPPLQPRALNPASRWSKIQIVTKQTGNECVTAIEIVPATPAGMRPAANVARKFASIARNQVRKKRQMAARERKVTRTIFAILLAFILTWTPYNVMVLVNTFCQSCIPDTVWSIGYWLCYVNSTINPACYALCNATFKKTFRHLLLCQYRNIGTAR
Transient receptor potential cation channel subfamily A member 1, sequence (O75762 whole entry): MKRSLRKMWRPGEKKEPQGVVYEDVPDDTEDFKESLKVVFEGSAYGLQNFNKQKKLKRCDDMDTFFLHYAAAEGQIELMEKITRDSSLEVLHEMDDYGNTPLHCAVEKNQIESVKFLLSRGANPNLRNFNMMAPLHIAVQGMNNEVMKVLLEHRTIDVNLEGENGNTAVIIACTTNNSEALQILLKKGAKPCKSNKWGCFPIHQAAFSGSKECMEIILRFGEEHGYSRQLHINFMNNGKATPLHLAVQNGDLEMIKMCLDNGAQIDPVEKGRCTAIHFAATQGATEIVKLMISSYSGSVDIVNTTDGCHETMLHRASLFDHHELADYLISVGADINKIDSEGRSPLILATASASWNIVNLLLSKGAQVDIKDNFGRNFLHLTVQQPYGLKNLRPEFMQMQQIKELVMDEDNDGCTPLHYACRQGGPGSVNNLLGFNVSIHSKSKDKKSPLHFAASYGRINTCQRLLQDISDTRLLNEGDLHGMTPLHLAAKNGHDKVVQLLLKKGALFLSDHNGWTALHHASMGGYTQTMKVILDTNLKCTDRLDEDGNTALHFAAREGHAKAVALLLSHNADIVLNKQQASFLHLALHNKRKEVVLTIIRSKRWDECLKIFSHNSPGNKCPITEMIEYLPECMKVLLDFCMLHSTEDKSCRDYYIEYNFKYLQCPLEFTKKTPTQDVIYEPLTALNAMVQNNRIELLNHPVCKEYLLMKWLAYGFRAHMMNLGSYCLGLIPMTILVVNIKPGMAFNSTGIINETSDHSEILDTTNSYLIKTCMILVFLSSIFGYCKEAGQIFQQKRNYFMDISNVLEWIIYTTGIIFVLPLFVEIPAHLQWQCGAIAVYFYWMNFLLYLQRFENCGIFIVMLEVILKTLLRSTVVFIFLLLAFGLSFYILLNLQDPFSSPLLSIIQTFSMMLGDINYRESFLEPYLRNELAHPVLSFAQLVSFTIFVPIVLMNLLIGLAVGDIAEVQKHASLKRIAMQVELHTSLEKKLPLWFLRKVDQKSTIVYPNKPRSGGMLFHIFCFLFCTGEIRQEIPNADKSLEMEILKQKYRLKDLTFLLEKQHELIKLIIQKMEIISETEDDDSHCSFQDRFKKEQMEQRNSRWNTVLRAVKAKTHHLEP
Mu-type opioid receptor (Homo sapiens), sequence (P35372 whole entry): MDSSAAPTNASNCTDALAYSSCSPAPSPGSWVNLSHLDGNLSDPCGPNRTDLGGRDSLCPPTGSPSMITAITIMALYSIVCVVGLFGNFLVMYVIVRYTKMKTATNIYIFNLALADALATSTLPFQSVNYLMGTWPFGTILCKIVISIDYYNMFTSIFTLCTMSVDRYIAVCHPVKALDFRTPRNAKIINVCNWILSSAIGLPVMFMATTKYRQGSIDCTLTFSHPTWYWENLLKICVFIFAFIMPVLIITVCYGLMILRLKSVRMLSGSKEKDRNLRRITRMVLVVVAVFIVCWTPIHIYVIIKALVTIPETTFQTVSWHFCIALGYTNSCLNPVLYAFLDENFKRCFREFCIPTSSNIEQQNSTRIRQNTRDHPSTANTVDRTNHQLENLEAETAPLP

For `Cn1cnc2ncn(Cc3nc(CCc4ccc(Cl)cc4)no3)c(=O)c21`, the Activity (Homo sapiens) was greater than 77%, the Activity [1] was greater than 77% and the Activity [2] was greater than 77%. For the same compound, the Activity (Rattus norvegicus) was greater than 77%, the Activity [3] was greater than 77% and the IC50 [4] was 131 nM. The AUC(0-inf) [5] was 19.8 µM·h, the “Cp(f)” value (Plasma) was 580 nM and the Ratio [6] was 2.7.
